This is an account of results in ChEMBL document CHEMBL3272166, “Quantitative structure-activity relationships in centrally acting imidazolidines structurally related to clonidine” (J Med Chem, 1977).

Data set [1] relates to Rattus norvegicus. The data set is described as follows: Hypotensive activity in iv dosed anesthetized normotensive Wistar rat assessed as maximal decrease in mean arterial pressure. It counts as functional, Artery. As to conditions: for ED30: Rattus norvegicus, Wistar, Artery, iv. The gist of the method:
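Male Wistar rats (190-220 g) anaesthetised with pentobarbitone sodium 75 mg/kg ip, kept at 37 ± 1 °C, ventilated and heparinised. Carotid arterial pressure recorded; animals outside 100–150 mmHg after ~20 min equilibration discarded. Graded iv doses in saline, with randomised agents and doses and one rat per experiment. Log-dose–response curves of maximal fall in mean pressure gave the dose (μmol/kg) for a 30% decrease (ED30).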

Data set [2] can be described thus: Apparent partition coefficient, log P in octanol and 0.1 M phosphate buffer at pH 7.4. The conditions noted are these: octanol/0.1 M phosphate buffer. Type of data set: physicochemical.
The subject of data set [3] is Rattus norvegicus. Kind of data set: Hypotensive activity in iv dosed anesthetized normotensive Wistar rat assessed as maximal decrease in mean arterial pressure measured per gram of brain tissue. Type of data set: functional, Artery.
The subject of data set [4] is Rattus norvegicus. The data set is described as follows: Hypotensive activity in iv dosed anesthetized normotensive Wistar rat assessed as 30% decrease in mean arterial pressure. The conditions noted are these: Artery.

For the compound `Cc1cc(Cl)cc(C)c1N=C1NCCN1.Cl`, the “log(1/ED30)” value is given as 0.04 in the data set on Rattus norvegicus [1] and 0.54 with Rattus norvegicus [3]. Besides, the ED30 with Rattus norvegicus [1] came to 0.24 mg/kg. Also, in data set [2], the logD was -0.62.
On the same counts, the results for `Cl.Fc1cccc(F)c1N=C1NCCN1` are -0.29, -0.22, 0.6 mg/kg and -0.16.
Take `Cl.Clc1ccc(Cl)c(N=C2NCCN2)c1`: in the data set with Rattus norvegicus [1], the “log(1/ED30)” value is 0.32 and the ED30 worked out at 0.15 mg/kg. Also, in data set [2], the pH-dependent lipophilicity (logD) came out at 0.65. Further, the “log(1/ED30)” value with Rattus norvegicus [3] stood at 0.03.
On the same counts, the results for `Cl.Clc1ccccc1N=C1NCCN1` are 0.15, 0.17 mg/kg, -0.67 and 0.67.
In the same order, the values of `Cc1cc(Cl)cc(Cl)c1N=C1NCCN1.Cl` are 0.57, 0.079 mg/kg, 0.47 and 0.4.
Regarding `Cc1cccc(Cl)c1N=C1NCCN1.Cl`, the figures for the “log(1/ED30)” value in the data set on Rattus norvegicus [1] and in the data set on Rattus norvegicus [3] were 1.12 and 1.57, respectively. Besides, the ED30 with Rattus norvegicus [1] was 0.019 mg/kg. Moreover, the pH-dependent lipophilicity (logD) in data set [2] is -0.57.
As to `Cc1ccccc1N=C1NCCN1.Cl`, the “log(1/ED30)” value is reported as -0.67 in the data set with Rattus norvegicus [1] and 0.91 with Rattus norvegicus [3]. In the data set on Rattus norvegicus [1], the ED30 is 0.99 mg/kg. Further, the logD in data set [2] is -1.82.
Turning to `Cl.Clc1cccc(Cl)c1NC1=NCCN1` [CLONIDINE HYDROCHLORIDE], the “log(1/ED30)” value is given as 2.14 in the data set on Rattus norvegicus [1] and 1.78 in the data set with Rattus norvegicus [3]. Also, the ED30 in the data set on Rattus norvegicus [4] is 0.0027 mg/kg.
As to `COc1cc(Cl)c(N=C2NCCN2)c(Cl)c1.Cl`, the results for the “log(1/ED30)” value in the data set on Rattus norvegicus [1] and in the data set on Rattus norvegicus [3] were -0.78 and -0.82, respectively. Moreover, in the data set on Rattus norvegicus [1], the ED30 is 2 mg/kg. In addition, the logD in data set [2] was 0.15.
Consider `Cl.Clc1cccc(N=C2NCCN2)c1Cl`, for which, in the data set on Rattus norvegicus [1], the “log(1/ED30)” value came out at 1.37 and the ED30 worked out at 0.013 mg/kg. Also, the logD in data set [2] was determined as 0.57. In the data set on Rattus norvegicus [3], the “log(1/ED30)” value is on record as 1.13.
For `Cc1cc(Cl)c(N=C2NCCN2)c(Cl)c1.Cl`, in the data set with Rattus norvegicus [1], the “log(1/ED30)” value was 1.22 and the ED30 is 0.021 mg/kg. In addition, the logD in data set [2] turned out to be 0.73. Also, in the data set with Rattus norvegicus [3], the “log(1/ED30)” value stood at 0.87.
On the same counts, the results for `Cc1cccc(C)c1N=C1NCCN1.Cl` are 0.85, 0.032 mg/kg, -1.54 and 2.14.
In the same order, the values of `Cl.Fc1cccc(Cl)c1N=C1NCCN1` are 1.47, 0.0125 mg/kg, 0.52 and 1.13.
Consider `Brc1cc(Br)c(N=C2NCCN2)c(Br)c1.Cl`, for which the “log(1/ED30)” value in the data set with Rattus norvegicus [1] is listed as 0.28; in the data set on Rattus norvegicus [3] it was -0.65. The ED30 in the data set on Rattus norvegicus [1] worked out at 0.58 mg/kg. Also, in data set [2], the logD came out at 2.24.
On the same counts, the results for `Cl.Clc1ccc(N=C2NCCN2)c(Cl)c1` are 0.68, 0.58, 0.061 mg/kg and 0.29.
`Cl.Clc1cc(Br)cc(Cl)c1N=C1NCCN1`: in the data set with Rattus norvegicus [1], the “log(1/ED30)” value was found to be 1.03 and the ED30 was found to be 0.06 mg/kg. Besides, the logD in data set [2] came to 1.97.
`Cl.Clc1cc(Cl)c(N=C2NCCN2)c(Cl)c1`: the ED30 in the data set with Rattus norvegicus [1] is 0.021 mg/kg.
In the case of `Cl.Clc1cccc(Br)c1N=C1NCCN1`, the “log(1/ED30)” value came out at 2.22 with Rattus norvegicus [1] and 1.72 with Rattus norvegicus [3]. For the same compound, the logD in data set [2] was determined as 0.87. Also, in the data set with Rattus norvegicus [4], the ED30 is 0.0029 mg/kg.
On to `Cl.c1ccc(NC2=NCCN2)cc1`, for which the “log(1/ED30)” value in the data set with Rattus norvegicus [1] was -2.1; in the data set on Rattus norvegicus [3] it was -0.42. Further, the ED30 with Rattus norvegicus [1] came out at 25 mg/kg. For the same compound, the logD in data set [2] is -1.92.
On the same counts, the results for `Cc1cc(C)c(N=C2NCCN2)c(Cl)c1.Cl` are 0.52, 0.83, 0.08 mg/kg and -0.36.
On the same counts, the results for `Cc1ccc(N=C2NCCN2)c(C)c1.Cl` are -0.56, 0.86, 0.81 mg/kg and -1.66.
For the compound `Cc1cc(C)c(N=C2NCCN2)c(C)c1.Cl`, in the data set with Rattus norvegicus [1], the “log(1/ED30)” value is -0.07 and the ED30 was determined as 0.28 mg/kg. Also, the logD in data set [2] was -1.28. Besides, the “log(1/ED30)” value with Rattus norvegicus [3] was 0.98.
In the same order, the values of `Cl.O=[N+]([O-])c1cc(Cl)c(N=C2NCCN2)c(Cl)c1` are -0.34, 4.5 mg/kg, 1.92 and -1.68.
In the same order, the values of `Cc1cc(Cl)ccc1N=C1NCCN1.Cl` are -0.05, 0.275 mg/kg, -1.06 and 0.8.
For the compound `Cc1cc(Br)cc(C)c1N=C1NCCN1.Cl`, in the data set with Rattus norvegicus [1], the “log(1/ED30)” value was -0.36 and the ED30 was 0.7 mg/kg. Besides, the logD in data set [2] is -0.28. The “log(1/ED30)” value with Rattus norvegicus [3] is reported as -0.1.
On the same counts, the results for `Brc1cccc(Br)c1N=C1NCCN1.Cl` are 2.04, 0.0055 mg/kg, 1.21 and 1.4.
In the same order, the values of `Cc1ccc(N=C2NCCN2)c(Cl)c1.Cl` are 0.68, 0.053 mg/kg, -0.48 and 1.07.

As usually defined, the logD is the decadic logarithm of the distribution of all forms, ionised or not, between an organic phase and buffer at a given pH.
